Experimental data taken from ChEMBL document CHEMBL1145212, “Fluorinated diaryl sulfides as serotonin transporter ligands: synthesis, structure-activity relationship study, and in vivo evaluation of fluorine-18-labeled compounds as PET imaging agents” (J Med Chem, 2005).

Legend:
Format in all cases: cell-based
[1] = target: Sodium-dependent serotonin transporter (Homo sapiens, UniProt P31645); assay: In vitro displacement of [3H]paroxetine from human serotonin transporter expressed in HEK293 cells
[2] = target: Sodium-dependent noradrenaline transporter (Homo sapiens, UniProt P23975); assay: In vitro displacement of [3H]nisoxetine from human norepinephrine transporter expressed in HEK293 cells
Summary of the method: (§1)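 Competitive binding using cloned human transporters expressed in HEK-293 cells. NET was labelled with [³H]nisoxetine and DAT with [³H]GBR12935, following a previously published procedure.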

[3] = target: Sodium-dependent dopamine transporter (Homo sapiens, UniProt Q01959); assay: In vitro displacement of [3H]GBR-12935 from human dopamine transporter expressed in HEK293 cells; summary of the method: as §1
Sodium-dependent dopamine transporter, sequence (Q01959 whole entry): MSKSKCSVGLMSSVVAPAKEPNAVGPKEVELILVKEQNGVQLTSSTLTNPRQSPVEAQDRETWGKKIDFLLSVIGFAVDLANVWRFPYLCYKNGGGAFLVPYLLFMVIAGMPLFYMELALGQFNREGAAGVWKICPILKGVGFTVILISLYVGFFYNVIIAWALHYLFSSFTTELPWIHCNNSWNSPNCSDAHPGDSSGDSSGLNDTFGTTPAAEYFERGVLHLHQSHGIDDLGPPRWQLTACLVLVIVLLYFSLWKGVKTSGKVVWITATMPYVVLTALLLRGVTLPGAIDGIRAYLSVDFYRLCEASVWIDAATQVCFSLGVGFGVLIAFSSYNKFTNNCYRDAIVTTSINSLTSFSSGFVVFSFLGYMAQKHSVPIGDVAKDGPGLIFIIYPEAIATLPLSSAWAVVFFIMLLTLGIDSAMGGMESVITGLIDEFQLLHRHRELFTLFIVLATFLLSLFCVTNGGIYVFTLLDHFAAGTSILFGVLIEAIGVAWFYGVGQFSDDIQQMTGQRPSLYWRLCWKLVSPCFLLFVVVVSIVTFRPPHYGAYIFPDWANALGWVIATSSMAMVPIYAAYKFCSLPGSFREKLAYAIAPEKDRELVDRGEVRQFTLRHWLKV

Sodium-dependent noradrenaline transporter, sequence (P23975 whole entry): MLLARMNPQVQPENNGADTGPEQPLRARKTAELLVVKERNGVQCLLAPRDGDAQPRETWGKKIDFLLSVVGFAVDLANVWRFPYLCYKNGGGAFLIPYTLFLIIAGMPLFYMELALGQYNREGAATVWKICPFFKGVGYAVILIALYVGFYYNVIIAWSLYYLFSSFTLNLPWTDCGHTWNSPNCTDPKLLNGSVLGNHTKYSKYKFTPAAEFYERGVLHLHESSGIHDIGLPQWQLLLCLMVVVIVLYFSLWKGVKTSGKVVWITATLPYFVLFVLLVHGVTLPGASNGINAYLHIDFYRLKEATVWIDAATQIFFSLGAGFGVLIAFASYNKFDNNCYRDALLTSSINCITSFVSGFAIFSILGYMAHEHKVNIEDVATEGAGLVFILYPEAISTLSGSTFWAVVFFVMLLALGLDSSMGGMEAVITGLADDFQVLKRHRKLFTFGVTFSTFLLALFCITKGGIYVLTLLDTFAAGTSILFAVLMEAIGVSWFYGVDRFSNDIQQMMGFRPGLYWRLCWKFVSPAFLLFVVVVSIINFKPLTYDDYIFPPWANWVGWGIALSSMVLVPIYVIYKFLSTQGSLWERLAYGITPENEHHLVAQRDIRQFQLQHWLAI
Sodium-dependent serotonin transporter, sequence (P31645 whole entry): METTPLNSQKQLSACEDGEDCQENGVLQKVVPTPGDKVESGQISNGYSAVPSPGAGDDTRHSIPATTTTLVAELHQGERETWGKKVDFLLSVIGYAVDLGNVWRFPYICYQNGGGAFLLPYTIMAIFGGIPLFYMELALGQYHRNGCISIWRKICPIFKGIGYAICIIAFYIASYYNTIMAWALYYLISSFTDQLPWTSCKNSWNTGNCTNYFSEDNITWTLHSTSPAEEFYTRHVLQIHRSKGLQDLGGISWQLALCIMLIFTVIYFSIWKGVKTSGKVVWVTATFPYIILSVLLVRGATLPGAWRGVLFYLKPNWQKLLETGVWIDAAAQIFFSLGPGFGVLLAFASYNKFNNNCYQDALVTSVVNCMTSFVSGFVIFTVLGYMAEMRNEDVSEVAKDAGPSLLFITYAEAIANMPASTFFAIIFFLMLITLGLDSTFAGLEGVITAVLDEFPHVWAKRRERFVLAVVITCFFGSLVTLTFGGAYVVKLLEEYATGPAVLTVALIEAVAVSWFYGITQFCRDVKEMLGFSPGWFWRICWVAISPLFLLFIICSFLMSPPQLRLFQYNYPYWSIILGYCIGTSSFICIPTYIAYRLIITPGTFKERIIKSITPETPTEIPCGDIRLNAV

| Ki [1] [nM] | Ki [2] [µM] | Ki [3] [µM] | Compound |
| --- | --- | --- | --- |
| 0.8 | 0.787 | 3.61 | CN(C)Cc1ccccc1Sc1ccc(CO)cc1N |
| 179 | 7.04 | > 10 | Cc1cc(N)c(Sc2ccccc2CN(C)C)cc1F |
